The source made the active and inactive calls. The rule behind the calls is not given here.
What was measured:
[1] = Partition coefficient (logP); format: physicochemical; settings: octanol/water
[2] = system: Canis familiaris; test: Antisecretory dose in mg/kg required for 50% inhibition in dogs by intravenous administration; format: functional, Canis lupus familiaris
How it was run: (§1)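 Pentagastrin-stimulated Heidenhain pouch dogs were dosed iv, and acid output was titrated from 30-min collections. Percent inhibition compares the lowest post-dose output with the pre-dose mean. The dose giving 50% inhibition came from linear regression of log dose on percent inhibition in n dogs.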

[3] = system: Canis familiaris; test: Maximum percent inhibition of acid output in pentagastrin-stimulated Heidenhain pouch dog following 1 mg/kg i.v. administration.; format: functional; settings: Canis lupus familiaris, route intravenous
How it was run: (§2)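 Fasted unanesthetized Heidenhain pouch dogs, with acid output stimulated to near maximum by continuous pentagastrin infusion into a leg vein. Gastric juice was collected every 30 min, ten collections per dog. Acid was titrated to pH 7.4 with 0.1 N NaOH. Compound or vehicle was given iv 90 min after the infusion started. Percent inhibition compares the lowest post-dose acid output with the mean output just before dosing. Single experiments.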

[4] = system: Canis familiaris; test: Maximum percent inhibition of acid output in pentagastrin-stimulated Heidenhain pouch dog at dose (9 mg/kg) administered intravenously; format: functional; settings: Canis lupus familiaris, iv; how it was run: as §2
[5] = molecular target: Histamine H2 receptor (Cavia porcellus) (UniProt P47747); test: Dissociation constant of H2 receptor antagonist activity against guinea pig atrium; format: functional, tissue-based; settings: Cardiac atrium
Sequence of Histamine H2 receptor (Cavia porcellus) (P47747 whole entry): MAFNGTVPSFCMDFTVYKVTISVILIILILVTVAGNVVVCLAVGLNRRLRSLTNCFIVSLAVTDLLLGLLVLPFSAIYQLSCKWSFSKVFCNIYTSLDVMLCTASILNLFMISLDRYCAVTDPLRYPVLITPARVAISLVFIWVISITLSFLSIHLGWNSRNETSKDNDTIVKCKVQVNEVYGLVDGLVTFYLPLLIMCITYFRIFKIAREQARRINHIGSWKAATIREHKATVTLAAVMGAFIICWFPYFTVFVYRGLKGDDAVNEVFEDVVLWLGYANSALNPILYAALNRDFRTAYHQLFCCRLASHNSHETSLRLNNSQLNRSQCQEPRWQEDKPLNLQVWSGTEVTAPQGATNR

[6] = system: Canis familiaris; test: Maximum percent inhibition of acid output in pentagastrin-stimulated Heidenhain pouch dog at dose (5 mg/kg) administered intravenously; format: functional; settings: Canis lupus familiaris, iv; how it was run: as §2
[7] = system: Canis familiaris; test: Maximum percent inhibition of acid output in pentagastrin-stimulated Heidenhain pouch dog following 10 mg/kg i.v. administration.; format: functional; settings: Canis lupus familiaris, route intravenous; how it was run: as §2
[8] = species on record: Canis familiaris; test: Effective dose for acid output in pentagastrin-stimulated Heidenhain pouch dog; format: functional, Canis lupus familiaris; how it was run: as §1
[9] = system: Canis familiaris; test: Maximum percent inhibition of acid output in pentagastrin-stimulated Heidenhain pouch dog at dose (0.5 mg/kg) administered intravenously; format: functional; settings: Canis lupus familiaris, iv; how it was run: as §2
[10] = system: Canis familiaris; test: Maximum percent inhibition of acid output in pentagastrin-stimulated Heidenhain pouch dog at dose (23 mg/kg) administered intravenously; format: functional; settings: Canis lupus familiaris, iv; how it was run: as §2
[11] = system: Canis familiaris; test: Maximum percent inhibition of acid output in pentagastrin-stimulated Heidenhain pouch dog at dose(mg/kg) administered intravenously; format: functional, Canis lupus familiaris; how it was run: as §2
[12] = system: Canis familiaris; test: Maximum percent inhibition of acid output in pentagastrin-stimulated Heidenhain pouch dog at dose (25 mg/kg) administered intravenously; format: functional; settings: Canis lupus familiaris, iv; how it was run: as §2
[13] = molecular target: Histamine H2 receptor (Cavia porcellus) (UniProt P47747); test: Dissociation constant of H2 receptor antagonist activity against guinea pig atrium;NA means not active; format: functional, tissue-based; settings: Cardiac atrium
How it was run: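 Right atria from guinea pigs killed by a blow to the head, hung isometrically in oxygenated (95% O2/5% CO2) Krebs–Henseleit buffer at pH 7.4 and 32 ± 2 °C, and stabilized about 1 h. Histamine dose–response curves were run before and after antagonist at set final concentrations, with 3- or 30-min drug equilibration. DR is the ratio of half-maximal histamine concentrations. KB = B/(DR − 1). Schild slope is log(DR − 1) vs log B.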

[14] = system: Canis familiaris; test: Maximum percent inhibition of acid output in pentagastrin-stimulated Heidenhain pouch dog at dose (8 mg/kg) administered intravenously; format: functional; settings: Canis lupus familiaris, iv; how it was run: as §2

| SMILES | logP [1] | -Log I50 [2] | inhibition in vivo at 1 mg/kg [3] [%] | KB [5] [µM] | inhibition in vivo at 10 mg/kg [7] [%] | other results |
| --- | --- | --- | --- | --- | --- | --- |
| CCCCNc1cc(-c2n[nH]c(N)n2)ccn1 | 2.15 | -0.5 | 29 | 0.67 |  | inhibition in vivo at 9 mg/kg [4]: 69% |
| CCNc1cc(-c2n[nH]c(CC)n2)ccn1 |  |  |  | 1.3 |  | inhibition in vivo at 5 mg/kg [6]: 17% |
| CCCCCCNc1cc(-c2n[nH]c(N)n2)ccn1 | 3.3 | -1.2 |  | 0.27 | 40 |  |
| CCNc1cc(-c2c[nH]c(C)n2)ccn1 |  |  |  | 1.4 | 55 |  |
| Cc1n[nH]c(-c2ccnc(Cc3ccccc3)c2)n1 |  |  |  |  | 31 |  |
| Nc1cc(-c2n[nH]c(N)n2)ccn1 | 0.11 | -0.306 |  | 2.2 |  | ED50 [8]: 2.35 mg/kg |
| CCNc1cc(-c2n[nH]c(NC)n2)ccn1 |  |  | 35 | 1.3 | 72 |  |
| CN/C(=N\CCSCc1nc[nH]c1C)NC#N [CIMETIDINE] |  |  |  |  |  | ED50 [8]: 1.02 mg/kg |
| CCNc1cc(-c2n[nH]c(NCC)n2)ccn1 |  |  | 38 | 4.7 |  | inhibition in vivo at 0.5 mg/kg [9]: 21% |
| CCCc1n[nH]c(-c2ccnc(NCC)c2)n1 |  |  |  | 11 | 45 |  |
| Nc1n[nH]c(-c2ccnc(Nc3ccccc3)c2)n1 |  |  |  |  | 0 |  |
| Cc1cc(-c2c[nH]c(C)n2)ccn1 |  |  |  | 4.6 | 24 |  |
| CCNc1cc(-c2n[nH]c(C)n2)ccn1 |  |  | 35 | 0.55 |  |  |
| Nc1n[nH]c(-c2ccncc2)n1 |  |  |  | 42 | 43 | inhibition in vivo at 23 mg/kg [10]: 73% |
| CC(C)Nc1cc(-c2n[nH]c(N)n2)ccn1 |  |  |  | 3.6 |  | inhibition in vivo at 5 mg/kg [6]: 52% |
| CCCCCCCCCCNc1cc(-c2n[nH]c(N)n2)ccn1 | 4.07 | -1.7 |  |  |  | Inhibition [11]: 14%; Kb [5]: 4.78 µM |
| CCNc1cc(-c2n[nH]c(CO)n2)ccn1 |  |  | 20 | 4.5 | 53 |  |
| CCNc1cc(-c2c[nH]cn2)ccn1 |  |  |  | 0.59 | 27 |  |
| CCCNc1cc(-c2n[nH]c(N)n2)ccn1 | 1.61 | -0.379 | 33 | 0.77 |  | inhibition in vivo at 5 mg/kg [6]: 64% |
| CCN(C)c1cc(-c2n[nH]c(N)n2)ccn1 |  |  | 42 |  |  |  |
| Cc1ccc(CNc2cc(-c3n[nH]c(N)n3)ccn2)cc1C | 3.08 | -0.718 |  | 0.11 |  | inhibition in vivo at 5 mg/kg [6]: 49% |

| SMILES | logP [1] | -Log I50 [2] | inhibition in vivo at 1 mg/kg [3] [%] | KB [5] [µM] | inhibition in vivo at 10 mg/kg [7] [%] | other results |
| --- | --- | --- | --- | --- | --- | --- |
| C=CCNc1cc(-c2nc(N)n[nH]2)ccn1 | 1.26 | -0.37 | 31 | 0.48 |  |  |
| Nc1n[nH]c(-c2ccnc(N3CCCC3)c2)n1 |  |  | 0 |  |  |  |
| CCNc1cc(-c2n[nH]c(N)n2)ccn1 | 1.13 | -0.028 |  | 0.23 |  | ED50 [8]: 0.87 mg/kg |
| COCCNc1cc(-c2n[nH]c(N)n2)ccn1 | 0.94 | -0.88 | 11 | 3.5 | 50 |  |
| CN(C)c1cc(-c2n[nH]c(N)n2)ccn1 |  |  | 48 | 3.2 |  | inhibition in vivo at 5 mg/kg [6]: 80% |
| Cc1cc(-c2n[nH]c(N)n2)ccn1 |  |  | 26 | 13 |  | inhibition in vivo at 5 mg/kg [6]: 60% |
| Cc1nc(-c2ccncc2)c[nH]1 |  |  |  |  |  | inhibition in vivo at 25 mg/kg [12]: 56% |
| Nc1n[nH]c(-c2ccnc(NCCCc3ccccc3)c2)n1 | 3.05 |  |  |  | 30 |  |
| Cc1n[nH]c(-c2ccnc(CO)c2)n1 |  |  |  | 23 | 7 |  |
| CNc1cc(-c2n[nH]c(N)n2)ccn1 | 0.694 | 0 | 50 | 0.56 |  |  |
| Nc1n[nH]c(-c2ccnc(NCCO)c2)n1 | 0.24 | -1.31 |  | 2 | 34 |  |
| CCNc1cc(-c2n[nH]c(Cc3ccccc3)n2)ccn1 |  |  |  |  | 19 | KB [13]: inactive |
| Nc1n[nH]c(-c2ccnc(NCCc3ccccc3)c2)n1 | 2.63 | -1 |  | 1.9 | 50 |  |
| CCNc1cc(-c2nc[nH]n2)ccn1 |  |  |  | 5 | 29 |  |
| CC(C)(C)c1ccc(CNc2cc(-c3n[nH]c(N)n3)ccn2)cc1 |  |  |  | 0.14 |  | inhibition in vivo at 8 mg/kg [14]: 0% |
| Nc1n[nH]c(-c2ccnc(NCc3ccccc3)c2)n1 | 2.15 | -0.568 | 21 | 0.71 | 72 |  |
| Nc1n[nH]c(-c2ccnc(NCc3ccc(Cl)cc3)c2)n1 | 2.85 | -0.428 | 21 | 0.3 |  |  |
| CCNc1cc(-c2c[nH]c(N)n2)ccn1 |  |  | 22 | 3.3 | 74 |  |
| CCCc1cc(-c2n[nH]c(N)n2)ccn1 |  |  |  | 4 |  | inhibition in vivo at 5 mg/kg [6]: 0% |
| Cc1ccc(CNc2cc(-c3n[nH]c(N)n3)ccn2)cc1 | 2.69 | -1.03 |  | 0.13 |  | inhibition in vivo at 5 mg/kg [6]: 33% |
| CCc1cc(-c2n[nH]c(N)n2)ccn1 |  |  |  | 1.8 |  | inhibition in vivo at 5 mg/kg [6]: 55% |
